This passage reports Activity and IC50 results from ChEMBL document CHEMBL4261571, “Development of highly active anti-Pneumocystis bisbenzamidines: insight into the influence of selected substituents on the in vitro activity” (Medchemcomm, 2017).

Experiment [1] concerns Pneumocystis carinii. The experiment in a line: Antipneumocystis activity against Pneumocystis carinii at 100 ug/ml after 24 to 72 hrs by ATP-based luciferin-luciferase assay. It is filed as functional, organism-based. The gist of the method: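 Single high-dose screen at 100 µg/ml against rat-derived, cryopreserved P. carinii in RPMI 1640 at 36 °C, 5% CO2, read at 24, 48 and 72 h. ATP was measured by luminescence after background subtraction, with triplicate wells of duplicate assays averaged. % ATP reduction was calculated relative to media control. Controls were media, DMSO vehicle, ampicillin 10 µg/ml and pentamidine isethionate 1 µg/ml.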

Experiment [2] concerns Pneumocystis carinii. The experiment in a line: Antipneumocystis activity against Pneumocystis carinii after 24 to 72 hrs by ATP-based luciferin-luciferase assay. It is filed as functional, organism-based. The gist of the method: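 P. carinii from immunosuppressed rat lungs (methylprednisolone 20 mg/kg s.c. weekly) was cryopreserved. It was exposed to compounds diluted in RPMI 1640 at 36 °C, 5% CO2, for 24, 48 and 72 h. ATP was measured by luciferin-luciferase luminescence after background subtraction. Triplicate wells of duplicate assays were averaged. % ATP reduction was calculated against media control, and IC50 came from linear regression.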

Experiment [3] in a line: Cytotoxicity against rat L2 cells assessed as decrease in cell viability after 24 to 72 hrs by ATP-based luciferin-luciferase assay. In outline:
(§1)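 A549 cells in DMEM and L2 cells in F12, each with 10% fetal calf serum, 1% MEM vitamins and 1% NEAA, were plated at 2 × 10^5/ml and grown to confluence. They were exposed first to 100 µg/ml, then to 100, 10, 1 and 0.1 µg/ml, for 24, 48 and 72 h in duplicate wells. Cells were lysed with 0.1 M NaOH and ATP was read by luciferin-luciferase luminescence. IC50 came from linear regression of % ATP reduction.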

For experiment [4], the system named is A549. Briefly: Cytotoxicity against human A549 cells assessed as decrease in cell viability after 24 to 72 hrs by ATP-based luciferin-luciferase assay. The gist of the method: as §1
The target of experiment [5] is Luciferin 4-monooxygenase (Photinus pyralis) (UniProt P08659). The experiment in a line: Effect on luciferin/firefly luciferase reaction assessed as quench effect at 100 ug/ml.
Sequence of Luciferin 4-monooxygenase (Photinus pyralis) (P08659 whole entry): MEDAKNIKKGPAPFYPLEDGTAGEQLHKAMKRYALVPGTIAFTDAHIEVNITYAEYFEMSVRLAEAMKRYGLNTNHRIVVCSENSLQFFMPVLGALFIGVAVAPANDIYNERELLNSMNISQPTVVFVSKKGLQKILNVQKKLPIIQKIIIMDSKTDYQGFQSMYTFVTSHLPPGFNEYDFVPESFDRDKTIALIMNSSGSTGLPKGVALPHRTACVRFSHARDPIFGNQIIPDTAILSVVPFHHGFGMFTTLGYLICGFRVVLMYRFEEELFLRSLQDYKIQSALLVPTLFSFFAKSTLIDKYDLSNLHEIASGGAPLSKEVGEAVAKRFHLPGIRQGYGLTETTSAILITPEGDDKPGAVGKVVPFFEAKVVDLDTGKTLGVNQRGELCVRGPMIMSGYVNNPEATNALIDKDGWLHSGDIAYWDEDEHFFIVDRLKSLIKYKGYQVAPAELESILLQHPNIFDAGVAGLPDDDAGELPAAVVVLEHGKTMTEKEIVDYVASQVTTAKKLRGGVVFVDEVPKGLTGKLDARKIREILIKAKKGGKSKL

The source made the active and inactive calls. The calls are words filed in the database; no cut-off is given here.

As usually defined, the IC50 is the concentration at which inhibition is half-maximal.

For the compound `CN(C(=O)CCC(=O)N(C)c1ccc(C(=N)N)cc1)c1ccc(C(=N)N)cc1`, the outcome in experiment [1] was Active. In addition, the IC50 is 0.076 µM in experiment [2], over 100 µM in experiment [3] and over 100 µM in experiment [4]. In addition, the outcome in experiment [5] was inactive.

In the case of `CN(C(=O)CCCC(=O)N(C)c1ccc(C(=N)N)cc1)c1ccc(C(=N)N)cc1`, the outcome in experiment [1] was Active. Also, the IC50 in experiment [2] was 0.303 µM; in experiment [3] it was over 100 µM; in experiment [4], over 100 µM. Also, the result in experiment [5] was inactive.

With `Cc1cc(C(=N)N)cc(C)c1OCCN(CCOc1c(C)cc(C(=N)N)cc1C)S(=O)(=O)c1ccccc1`, the result in experiment [1] was Active. The values for the IC50 in experiment [2], in experiment [3] and in experiment [4] were 1.52 µM, over 100 µM and over 100 µM, respectively. For the same compound, in experiment [5], the outcome was inactive.

As for `N=C(N)c1ccc(CN2CCN(Cc3ccc(C(=N)N)cc3)CC2)cc1`, in experiment [1], the result was Active. Also, the IC50 in experiment [2] was 0.109 µM; in experiment [3], over 100 µM; in experiment [4] it was over 100 µM. For the same compound, the outcome in experiment [5] was inactive.

`N=C(N)c1ccc(OCCCCCOc2ccc(C(=N)N)cc2)cc1` [PENTAMIDINE]: the IC50 in experiment [3] came to 33.8 µM.

`N=C(N)c1ccc(OCCOCCOc2ccc(C(=N)N)cc2[N+](=O)[O-])c([N+](=O)[O-])c1`: the result in experiment [1] was Active. The IC50 was 0.014 µM in experiment [2], 176 µM in experiment [3] and over 100 µM in experiment [4]. Besides, in experiment [5], the outcome was inactive.

`N=C(N)c1ccc(NCCOCCNc2ccc(C(=N)N)cc2N)c(N)c1`: in experiment [1], the result was Active. Also, the IC50 in experiment [2] is under 0.175 µM; in experiment [3], over 100 µM; in experiment [4], over 100 µM. Also, the Activity in experiment [5] amounted to 15%.

Turning to `N=C(N)c1ccc(OCCOCCOc2ccc(C(=N)N)cc2N)c(N)c1`, in experiment [1], the outcome was Active. The results for the IC50 in experiment [2], in experiment [3] and in experiment [4] were 0.011 µM, over 100 µM and over 100 µM, respectively. Further, the outcome in experiment [5] was inactive.

Take `C/N=C(\NC)c1ccc(CN2CCN(Cc3ccc(/C(=N/C)NC)cc3)CC2)cc1`: the outcome in experiment [1] was inactive.

For `CCCNC(=N)c1ccc(CN2CCN(Cc3ccc(C(=N)NCCC)cc3)CC2)cc1`, the outcome in experiment [1] was Active. Further, the IC50 in experiment [2] was 1.69 µM; in experiment [3], over 100 µM; in experiment [4], over 100 µM. Besides, the result in experiment [5] was inactive.

For the compound `CCN(CCOc1ccc(C(=N)N)cc1)CCOc1ccc(C(=N)N)cc1`, in experiment [1], the outcome was Active. The IC50 in experiment [2] is under 0.209 µM; in experiment [3] it was over 100 µM; in experiment [4], over 100 µM. Further, the outcome in experiment [5] was inactive.

For `N=C(N)c1ccc(NC(=O)COCC(=O)Nc2ccc(C(=N)N)cc2)cc1`, the result in experiment [1] was Active. In addition, the IC50 is 0.146 µM in experiment [2], over 100 µM in experiment [3] and over 100 µM in experiment [4]. Besides, the result in experiment [5] was inactive.

For the compound `N=C(N)c1ccc(NC(=O)CSCC(=O)Nc2ccc(C(=N)N)cc2)cc1`, the result in experiment [1] was Active. For the same compound, the IC50 in experiment [2] is 0.568 µM; in experiment [3], over 100 µM; in experiment [4], over 100 µM. The outcome in experiment [5] was inactive.

Turning to `N=C(N)c1ccc(SCCOCCSc2ccc(C(=N)N)cc2)cc1`, the result in experiment [1] was Active. Moreover, the values for the IC50 in experiment [2], in experiment [3] and in experiment [4] were under 0.223 µM, 26.4 µM and 50.9 µM, respectively. Further, in experiment [5], the result was inactive.

As for `Cc1cc(C(=N)N)cc(C)c1OCCOCCOc1c(C)cc(C(=N)N)cc1C`, the result in experiment [1] was Active. The IC50 in experiment [2] was determined as 0.175 µM; in experiment [3] it was 16.7 µM; in experiment [4], 75.8 µM. Further, the result in experiment [5] was inactive.

Take `COc1cc(C(=N)N)cc(Br)c1OCCCCCOc1c(Br)cc(C(=N)N)cc1OC`: in experiment [1], the result was Active. Also, the IC50 in experiment [2] came to 0.036 µM; in experiment [3], 29.5 µM; in experiment [4], 26.3 µM. In addition, in experiment [5], the result was inactive.

As for `c1cc(C2=NCCN2)ccc1SCCOCCSc1ccc(C2=NCCN2)cc1`, the outcome in experiment [1] was Active. The values for the IC50 in experiment [2], in experiment [3] and in experiment [4] were 0.01 µM, over 100 µM and 30.6 µM, respectively. The result in experiment [5] was inactive.

On to `N=C(N)c1ccc(NCCOCCNc2ccc(C(=N)N)cc2[N+](=O)[O-])c([N+](=O)[O-])c1`, for which the result in experiment [1] was Active. Also, the IC50 in experiment [2] is 0.062 µM; in experiment [3], over 100 µM; in experiment [4], over 100 µM. Also, in experiment [5], the outcome was inactive.

In the case of `Cc1cc(C(=N)N)cc(C)c1OCCCCCOc1c(C)cc(C(=N)N)cc1C`, in experiment [1], the result was Active. Also, the figures for the IC50 in experiment [2], in experiment [3] and in experiment [4] were under 0.213 µM, 19 µM and 32.2 µM, respectively. Besides, the result in experiment [5] was inactive.

In the case of `CCCCNC(=N)c1ccc(CN2CCN(Cc3ccc(C(=N)NCCCC)cc3)CC2)cc1`, the result in experiment [1] was Active. Moreover, the IC50 in experiment [2] was 0.083 µM; in experiment [3] it was over 100 µM; in experiment [4], over 100 µM. Besides, the result in experiment [5] was inactive.

Take `CCCCCNC(=N)c1ccc(CN2CCN(Cc3ccc(C(=N)NCCCCC)cc3)CC2)cc1`: the outcome in experiment [1] was Active. The concentration for half-maximal inhibition (IC50) is 0.041 µM in experiment [2], over 100 µM in experiment [3] and over 100 µM in experiment [4]. Moreover, in experiment [5], the outcome was inactive.

In the case of `CN(C(=O)CCCCC(=O)N(C)c1ccc(C(=N)N)cc1)c1ccc(C(=N)N)cc1`, the result in experiment [1] was Active. Further, the results for the IC50 in experiment [2], in experiment [3] and in experiment [4] were 0.012 µM, over 100 µM and over 100 µM, respectively. Moreover, the result in experiment [5] was inactive.
